{"source": "ChEMBL document CHEMBL1148706", "about": "“Probes for narcotic receptor mediated phenomena. 34. Synthesis and structure-activity relationships of a potent mu-agonist delta-antagonist and an exceedingly potent antinociceptive in the enantiomeric C9-substituted 5-(3-hydroxyphenyl)-N-phenylethylmorphan series” (J Med Chem, 2007)", "key": {"[1]": {"target": "T1, Mu-type opioid receptor (Homo sapiens, UniProt P35372)", "T1 sequence (P35372 whole entry)": "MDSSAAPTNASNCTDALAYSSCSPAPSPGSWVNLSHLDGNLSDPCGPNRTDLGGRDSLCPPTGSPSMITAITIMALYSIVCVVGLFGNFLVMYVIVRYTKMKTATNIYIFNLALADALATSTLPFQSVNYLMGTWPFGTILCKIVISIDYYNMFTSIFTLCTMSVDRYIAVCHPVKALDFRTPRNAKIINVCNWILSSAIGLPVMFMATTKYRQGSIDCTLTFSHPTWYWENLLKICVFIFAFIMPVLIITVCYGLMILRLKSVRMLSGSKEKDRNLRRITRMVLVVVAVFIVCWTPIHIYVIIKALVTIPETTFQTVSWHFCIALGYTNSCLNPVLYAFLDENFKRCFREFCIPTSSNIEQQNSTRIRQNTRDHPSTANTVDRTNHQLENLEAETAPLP", "test": "Displacement of [125I]IOXY from human mu opioid receptor expressed in CHO cells", "assay_type": "cell-based", "summary_of_the_method": "(§1)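 Membranes of stably transfected human opioid receptor CHO cells (hMOR, hDOR or hKOR), about 30 µg protein per tube, in 50 mM Tris-HCl pH 7.4 with protease inhibitors. [125I]IOXY at a single concentration displaced by 10 drug concentrations, 2 h at 25 °C, triplicates filtered; nonspecific with 10 µM naloxone; IC50 from two-parameter logistic fit.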"}, "[2]": {"target": "T2, Delta-type opioid receptor (Homo sapiens, UniProt P41143)", "T2 sequence (P41143 whole entry)": "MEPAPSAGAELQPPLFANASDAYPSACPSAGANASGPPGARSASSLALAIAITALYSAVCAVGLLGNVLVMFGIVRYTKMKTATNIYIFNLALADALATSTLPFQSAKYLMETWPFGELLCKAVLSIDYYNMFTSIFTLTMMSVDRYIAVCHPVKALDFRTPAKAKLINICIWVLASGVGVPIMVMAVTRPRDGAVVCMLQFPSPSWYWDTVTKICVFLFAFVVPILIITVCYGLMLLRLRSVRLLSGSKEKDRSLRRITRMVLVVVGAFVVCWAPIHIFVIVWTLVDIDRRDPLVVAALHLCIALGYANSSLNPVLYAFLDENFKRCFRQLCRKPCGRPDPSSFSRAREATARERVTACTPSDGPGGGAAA", "test": "Displacement of [125I]IOXY from human delta opioid receptor expressed in CHO cells", "assay_type": "cell-based", "summary_of_the_method": "as §1"}, "[3]": {"target": "T3, Kappa-type opioid receptor (Homo sapiens, UniProt P41145)", "T3 sequence (P41145 whole entry)": "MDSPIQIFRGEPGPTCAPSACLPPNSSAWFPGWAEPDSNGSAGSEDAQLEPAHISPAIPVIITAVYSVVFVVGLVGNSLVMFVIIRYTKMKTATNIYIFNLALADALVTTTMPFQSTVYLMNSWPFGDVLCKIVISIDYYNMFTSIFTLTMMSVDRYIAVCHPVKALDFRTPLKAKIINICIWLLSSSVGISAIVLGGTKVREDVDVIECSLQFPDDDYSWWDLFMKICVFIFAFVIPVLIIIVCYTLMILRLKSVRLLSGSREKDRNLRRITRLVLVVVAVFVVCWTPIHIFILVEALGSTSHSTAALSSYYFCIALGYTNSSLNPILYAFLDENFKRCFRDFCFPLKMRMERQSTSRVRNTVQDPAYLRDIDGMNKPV", "test": "Displacement of [125I]IOXY from human kappa opioid receptor expressed in CHO cells", "assay_type": "cell-based", "summary_of_the_method": "as §1"}, "[4]": {"target": "T1, Mu-type opioid receptor", "details": "CHO"}, "[5]": {"target": "T3, Kappa-type opioid receptor", "test": "Antagonist activity at human kappa opioid receptor expressed in CHO cells by [35S]GTP-gamma-S assay", "assay_type": "functional, cell-based", "summary_of_the_method": "(§2)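 [35S]GTP-γ-S binding on hDOR-CHO or hKOR-CHO membranes, 10 µM GDP, 50 pM radioligand, 3 h at 25 °C. Inhibition of stimulation by SNC80 (500 nM, δ) or (-)-U50,488 (500 nM, κ); ≥3 experiments of 10 points pooled, two-parameter logistic fit for IC50; Ke = IC50/(1+[D]/ED50(D)).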"}, "[6]": {"target": "T2, Delta-type opioid receptor", "test": "Antagonist activity at human delta opioid receptor expressed in CHO cells by [35S]GTP-gamma-S assay", "assay_type": "functional, cell-based", "summary_of_the_method": "as §2"}, "[7]": {"target": "T1, Mu-type opioid receptor", "details": "CHO", "remark": "listed apart in the source"}, "[8]": {"tested_on": "Mus musculus", "test": "Antinociceptive activity in mouse assessed after 30 to 40 mins at 1 mg/kg by warm water tail flick test", "assay_type": "functional", "summary_of_the_method": "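Mice, 55 °C water tail immersion after baseline (non-responders within 5 s excluded); s.c. dosing, tested 10–180 min post-injection, 10 s cutoff. % antinociception = 100×(test−control)/(10−control); A50 from linear regression at peak-effect time, ≥3 doses and 10 mice/dose.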"}, "[9]": {"tested_on": "Mus musculus", "test": "Induction of straub tail in mouse up to 30 mg/kg", "assay_type": "functional, organism-based", "set-up": "dose 30 mg/kg", "summary_of_the_method": "(§3)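 Signs observed in mice during in vivo antinociceptive testing after s.c. injection in 5% hydroxypropyl-β-cyclodextrin in water.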"}, "[10]": {"tested_on": "Mus musculus", "test": "Antinociceptive activity in sc dosed mouse by phenylquinone assay", "assay_type": "functional"}, "[11]": {"tested_on": "Mus musculus", "test": "Antinociceptive activity in sc dosed mouse by tail flick assay", "assay_type": "functional"}, "[12]": {"tested_on": "Mus musculus", "test": "Increased locomotor activity in mouse up to 30 mg/kg", "assay_type": "functional, organism-based", "set-up": "dose 30 mg/kg", "summary_of_the_method": "as §3"}, "[13]": {"tested_on": "Mus musculus", "test": "Antinociceptive activity in sc dosed mouse by hot plate assay", "assay_type": "functional"}, "[14]": {"target": "T2, Delta-type opioid receptor", "test": "Agonist activity at human delta opioid receptor expressed in CHO cells by [35S]GTP-gamma-S assay", "assay_type": "functional, cell-based", "summary_of_the_method": "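Membranes from stably transfected hDOR-CHO cells (DMEM, 10% FBS, G-418) in 50 mM Tris-HCl pH 7.4 with 100 mM NaCl, 10 mM MgCl2, 1 mM EDTA, 1 mM DTT, 10 µM GDP, 0.1% BSA; 50 pM [35S]GTP-γ-S, 3 h, 25 °C; filtration.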"}, "[15]": {"tested_on": "Mus musculus", "test": "Induction of ataxia in mouse at 1 mg/kg", "assay_type": "functional, organism-based", "set-up": "dose 1 mg/kg", "summary_of_the_method": "as §3"}, "[16]": {"tested_on": "Mus musculus", "test": "Increased locomotor activity in mouse at 1 mg/kg", "assay_type": "functional, organism-based", "set-up": "dose 1 mg/kg", "summary_of_the_method": "as §3"}, "[17]": {"tested_on": "Mus musculus", "test": "Induction of convulsions in mouse at 1 mg/kg", "assay_type": "functional, organism-based", "set-up": "dose 1 mg/kg", "summary_of_the_method": "as §3"}, "[18]": {"tested_on": "Mus musculus", "test": "Induction of straub tail in mouse at 1 mg/kg", "assay_type": "functional, organism-based", "set-up": "dose 1 mg/kg", "summary_of_the_method": "as §3"}, "[19]": {"target": "T2, Delta-type opioid receptor", "test": "Agonist activity at human delta opioid receptor expressed in CHO cells by [35S]GTP-gamma-S assay relative to SNC80", "assay_type": "functional, cell-based", "summary_of_the_method": "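Membranes from CHO cells stably transfected with human δ-opioid receptor cDNA (grown in DMEM, 10% FBS, G-418), incubated 3 h at 25 °C with 50 pM [35S]GTP-γ-S, 10 µM GDP, 50 µg protein in 50 mM Tris-HCl pH 7.4, 100 mM NaCl, 10 mM MgCl2, 1 mM EDTA, 1 mM DTT, 0.1% BSA. Nonspecific binding: 40 µM GTP-γ-S. Filtration, scintillation counting. Emax is extrapolated maximum, 100% = 500 nM SNC80 stimulation.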"}}, "note": "The source made the active and inactive calls.", "data": [{"smiles": "O=C1[C@H]2CCC[C@]1(c1cccc(O)c1)CCN2CCc1ccccc1", "values": [{"measurement": "Ki", "setting": "[1]", "value": 33, "unit": "nM"}, {"measurement": "Ki", "setting": "[2]", "value": 770, "unit": "nM"}, {"measurement": "Ki", "setting": "[3]", "value": 150, "unit": "nM"}]}, {"smiles": "C[C@H]1[C@H]2CCC[C@]1(c1cccc(O)c1)CCN2CCc1ccccc1", "values": [{"measurement": "ED50", "setting": "[4]", "value": 8.7, "unit": "nM"}, {"measurement": "Ke", "setting": "[5]", "value": 6, "unit": "nM"}, {"measurement": "Ki", "setting": "[1]", "value": 0.6, "unit": "nM"}, {"measurement": "Ki", "setting": "[2]", "value": 90, "unit": "nM"}, {"measurement": "Ki", "setting": "[3]", "value": 4, "unit": "nM"}, {"measurement": "Ke", "setting": "[6]", "value": 31, "unit": "nM"}, {"measurement": "Ke", "setting": "[7]", "value": 4.4, "unit": "nM"}]}, {"smiles": "CN1CC[C@]23c4c5ccc(O)c4O[C@H]2[C@@H](O)C=C[C@H]3[C@H]1C5", "note": "[MORPHINE]", "values": [{"measurement": "A50", "setting": "[8]", "value": 5.95, "unit": "mg/kg"}]}, {"smiles": "Oc1cccc([C@@]23CCC[C@@H]([C@@H]2O)N(CCc2ccccc2)CC3)c1", "values": [{"measurement": "Ki", "setting": "[1]", "value": 54, "unit": "nM"}, {"measurement": "Ki", "setting": "[2]", "value": 2740, "unit": "nM"}, {"measurement": "Ki", "setting": "[3]", "value": 235, "unit": "nM"}]}, {"smiles": "C=C1[C@@H]2CCC[C@]1(c1cccc(O)c1)CCN2CCc1ccccc1", "values": [{"measurement": "Ki", "setting": "[1]", "value": 7, "unit": "nM"}, {"measurement": "Ki", "setting": "[2]", "value": 234, "unit": "nM"}, {"measurement": "Ki", "setting": "[3]", "value": 18, "unit": "nM"}]}, {"smiles": "C[C@H]1C2CCCC1(c1cccc(O)c1)CCN2CCc1ccccc1", "note": "(mixture of isomers)", "values": [{"measurement": "Ki", "setting": "[1]", "value": 3.1, "unit": "nM"}, {"measurement": "Ki", "setting": "[2]", "value": 270, "unit": "nM"}, {"measurement": "Ki", "setting": "[3]", "value": 14.5, "unit": "nM"}]}, {"smiles": "O=C1[C@@H]2CCC[C@@]1(c1cccc(O)c1)CCN2CCc1ccccc1", "values": [{"measurement": "Ki", "setting": "[1]", "value": 400, "unit": "nM"}, {"measurement": "Ki", "setting": "[2]", "value": 4600, "unit": "nM"}, {"measurement": "Ki", "setting": "[3]", "value": 3830, "unit": "nM"}]}, {"smiles": "Oc1cccc([C@]23CCC[C@H]([C@@H]2O)N(CCc2ccccc2)CC3)c1", "values": [{"measurement": "Ki", "setting": "[1]", "value": 59, "unit": "nM"}, {"measurement": "Ki", "setting": "[2]", "value": 1570, "unit": "nM"}, {"measurement": "Ki", "setting": "[3]", "value": 245, "unit": "nM"}]}, {"smiles": "C[C@@H]1[C@@H]2CCC[C@@]1(c1cccc(O)c1)CCN2CCc1ccccc1", "values": [{"measurement": "Ki", "setting": "[1]", "value": 8, "unit": "nM"}, {"measurement": "Ki", "setting": "[2]", "value": 300, "unit": "nM"}, {"measurement": "Ki", "setting": "[3]", "value": 15, "unit": "nM"}]}, {"smiles": "C=C1[C@H]2CCC[C@@]1(c1cccc(O)c1)CCN2CCc1ccccc1", "values": [{"measurement": "A50", "setting": "[8]", "value": 0.11, "unit": "mg/kg"}, {"measurement": "ED50", "setting": "[4]", "value": 2.7, "unit": "nM"}, {"measurement": "Ke", "setting": "[5]", "value": 2, "unit": "nM"}, {"measurement": "Ki", "setting": "[1]", "value": 0.19, "unit": "nM"}, {"measurement": "Ki", "setting": "[2]", "value": 15, "unit": "nM"}, {"measurement": "Activity", "setting": "[9]", "value": "inactive"}, {"measurement": "ED50", "setting": "[10]", "value": 0.02, "unit": "mg/kg"}, {"measurement": "ED50", "setting": "[11]", "value": 0.03, "unit": "mg/kg"}, {"measurement": "Ki", "setting": "[3]", "value": 0.65, "unit": "nM"}, {"measurement": "Activity", "setting": "[12]", "value": "inactive"}, {"measurement": "Ke", "setting": "[6]", "value": 12, "unit": "nM"}, {"measurement": "ED50", "setting": "[13]", "value": 0.02, "unit": "mg/kg"}, {"measurement": "Ke", "setting": "[7]", "value": 2.2, "unit": "nM"}]}, {"smiles": "C=CCN1C[C@H](C)N([C@H](c2ccc(C(=O)N(CC)CC)cc2)c2cccc(OC)c2)C[C@H]1C", "values": [{"measurement": "ED50", "setting": "[14]", "value": 26, "unit": "nM"}]}, {"smiles": "Oc1cccc([C@]23CCC[C@H]([C@H]2O)N(CCc2ccccc2)CC3)c1", "values": [{"measurement": "Activity", "setting": "[15]", "value": "Active"}, {"measurement": "ED50", "setting": "[4]", "value": 5, "unit": "nM"}, {"measurement": "Ke", "setting": "[5]", "value": 610, "unit": "nM"}, {"measurement": "Ki", "setting": "[1]", "value": 0.19, "unit": "nM"}, {"measurement": "Ki", "setting": "[2]", "value": 13, "unit": "nM"}, {"measurement": "ED50", "setting": "[10]", "value": 0.002, "unit": "mg/kg"}, {"measurement": "ED50", "setting": "[11]", "value": 0.004, "unit": "mg/kg"}, {"measurement": "Activity", "setting": "[16]", "value": "Active"}, {"measurement": "Ki", "setting": "[3]", "value": 184, "unit": "nM"}, {"measurement": "ED50", "setting": "[14]", "value": 341, "unit": "nM"}, {"measurement": "Activity", "setting": "[17]", "value": "Active"}, {"measurement": "Activity", "setting": "[18]", "value": "Active"}, {"measurement": "ED50", "setting": "[13]", "value": 0.002, "unit": "mg/kg"}, {"measurement": "Emax", "setting": "[19]", "value": 73, "unit": "%"}]}, {"smiles": "Oc1cccc([C@@]23CCC[C@@H]([C@H]2O)N(CCc2ccccc2)CC3)c1", "values": [{"measurement": "Ki", "setting": "[1]", "value": 45, "unit": "nM"}, {"measurement": "Ki", "setting": "[2]", "value": 720, "unit": "nM"}, {"measurement": "Ki", "setting": "[3]", "value": 690, "unit": "nM"}]}]}
